Source: PubChem BioAssay (Johns Hopkins Ion Channel Center)
TRPC4 potent = TRPC4 (mouse) allosteric potentiation. 310,000 compounds, 0.42% hits. B-score at 10 µM. HEK293 TRPC4beta/mu-opioid, DAMGO EC20, Fluo-4 Ca2+ flux; active compounds read high. AID 2227. Q9QUQ5;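 active = B-score of calcium response area above 5 SD of library B-scores, with initial fluorescence ratio within 5 SD of library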;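 also: B-score of integrated fluorescence ratio over time as area under calcium response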
TRPC4 inh = inhibitors of mouse TRPC4 channel. Q9QUQ5. HEK293 TRPC4beta/mu-opioid, DAMGO-evoked Fluo4 calcium flux; active compounds read low. B-score at 10 µM. 300,000 compounds, 0.39% hits;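 active = B-score over 3 SD under the library average, no early fluorescence shift, positive overall ratio signal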
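Test system – stable TRPC4beta/mu-opioid receptor HEK293 cells · Probe or stimulus – DAMGO, a submaximal dose followed by a maximal one · Dosing – one concentration per compound · Signal – Fluo4 calcium fluorescence by kinetic imaging, 5 s 1 Hz baseline · Evaluation – per-well B score of integrated baseline-normalized Fluo4 ratio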
TRPC4 agonist = activators of mouse TRPC4 channel. Q9QUQ5. HEK293 TRPC4beta/mu-opioid, Fluo4 calcium fluorescence; active compounds read high. B-score at 10 µM. 310,000 compounds, 0.49% hits;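 active = B-score above 5 SD of library B-scores, and initial fluorescence ratio not above library mean plus 5 SD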;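 also: positive B-score marks a calcium rise read as TRPC4 activation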
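Material: TRPC4beta and mu-opioid receptor HEK293 stable cells | Incubation: 45 min room-temperature Fluo4 loading, 110 s read | Detection: Kinetic Fluo4 calcium fluorescence | Measure: Integrated baseline-normalised fluorescence ratio, converted to per-well B score | Benchmarks: Low control buffer alone, high control maximal DAMGO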
TRPC6 act = activates the mouse TRPC6 cation channel. Q61143. HEK293-TRPC6 membrane potential dye fluorescence; active compounds read high. B-score at 10 µM. 310,000 compounds, 0.13% hits. AID 2550;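 active = B-score of the integrated fluorescence ratio above library mean plus 3 SD, and starting fluorescence ratio within library mean plus 5 SD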;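 also: higher score means more depolarization so channel activation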
TRPC6 inhibitor = blocks the mouse TRPC6 cation channel; HEK293-TRPC6, membrane potential dye, ACh-evoked depolarization; active compounds read low; 310,000 compounds, 1.1% hits; B-score at 10 µM;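 active = B-score under library mean minus 3 SD, initial fluorescence not abnormally high, positive integrated signal ratio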;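 also: B-score derived from integrated fluorescence ratio over the kinetic read; more negative B-score means stronger inhibition of depolarization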
Active calls of the source: *. Rows were chosen to be rich in hits. Some 2.3% of all compounds tested hit in one or more screens of this group.

Results for CCOc1ccc(C(C(=O)NCC2CCCO2)N(Cc2ccccc2)C(=O)c2snc(C(N)=O)c2N)cc1 (configuration not stated) ?
TRPC4 potent: inactive; TRPC4 inh: inactive; TRPC4 agonist: inactive; TRPC6 act: inactive; TRPC6 inhibitor: inactive

How did Cn1nc(-c2ccc(Cl)cc2)nc2c(=O)n(C)c(=O)nc1-2 do in these assays?
TRPC4 potent: inactive; TRPC4 inh: inactive; TRPC4 agonist: inactive; TRPC6 act: inactive; TRPC6 inhibitor: -5.1*

Results for COc1ccccc1C(=O)NCCC(=O)NNC(=O)Cn1ccc(C(F)(F)F)n1 ?
TRPC4 potent: inactive; TRPC4 inh: inactive; TRPC4 agonist: inactive; TRPC6 act: inactive; TRPC6 inhibitor: inactive

What do the screens show for `CCCn1c(C2CCCN2c2nc(-c3ccc(C)cc3)cs2)nc2ccccc21` (configuration not stated)?
TRPC4 potent: inactive; TRPC4 inh: inactive; TRPC4 agonist: 46*; TRPC6 act: inactive; TRPC6 inhibitor: inactive

How did CC1CC(C)CN(CCCNC(=O)c2nn(C)c3c2CS(=O)(=O)c2ccccc2-3)C1 (configuration not stated) do in these assays?
TRPC4 potent: inactive; TRPC4 inh: inactive; TRPC4 agonist: 98*; TRPC6 act: inactive; TRPC6 inhibitor: inactive

What do the screens show for `CCOc1ccccc1CN1CCNC(=O)C1CC(=O)N(C)CCC1CCOCC1` (configuration not stated)?
TRPC4 potent: inactive; TRPC4 inh: inactive; TRPC4 agonist: inactive; TRPC6 act: inactive; TRPC6 inhibitor: inactive

Results for COc1ccccc1C1C2=C(CCCC2=O)N(CC(=O)O)C2=C1C(=O)CCC2 ?
TRPC4 potent: inactive; TRPC4 inh: inactive; TRPC4 agonist: inactive; TRPC6 act: inactive; TRPC6 inhibitor: inactive

Results for O=C(CCc1nnc(COc2ccccc2)o1)NCc1ccccc1C(F)(F)F ?
TRPC4 potent: inactive; TRPC4 inh: inactive; TRPC4 agonist: inactive; TRPC6 act: inactive; TRPC6 inhibitor: inactive

Results for CCOc1ccc(S(=O)(=O)NC(C)(C)C)cc1-c1nc2c(C(C)(C)C)nn(C)c2c(=O)[nH]1 ?
TRPC4 potent: 11*; TRPC4 inh: inactive; TRPC4 agonist: inactive; TRPC6 act: inactive; TRPC6 inhibitor: inactive

How did CCCCOc1ccc(CSCCN=C(N)N)cc1 do in these assays?
TRPC4 potent: inactive; TRPC4 inh: -6*; TRPC4 agonist: inactive; TRPC6 act: inactive; TRPC6 inhibitor: inactive

What do the screens show for `CCCCC(=O)N1CCN(c2nc3ccc(F)cc3s2)CC1`?
TRPC4 potent: inactive; TRPC4 inh: inactive; TRPC4 agonist: 78*; TRPC6 act: inactive; TRPC6 inhibitor: inactive

Results for COc1ccc(/C=C(\NC(=O)c2ccccc2)C(=O)NCCN2CCOCC2)cc1 ?
TRPC4 potent: inactive; TRPC4 inh: inactive; TRPC4 agonist: inactive; TRPC6 act: inactive; TRPC6 inhibitor: inactive

Results for N=c1c2c(-c3ccccc3)c(-c3ccccc3)n(Cc3ccco3)c2ncn1Cc1ccco1 ?
TRPC4 potent: inactive; TRPC4 inh: inactive; TRPC4 agonist: 46*; TRPC6 act: inactive; TRPC6 inhibitor: inactive

What do the screens show for `CCCn1c(=N)c(C(=O)NCc2ccc3c(c2)OCO3)cc2c(=O)n3cccc(C)c3nc21`?
TRPC4 potent: inactive; TRPC4 inh: inactive; TRPC4 agonist: inactive; TRPC6 act: inactive; TRPC6 inhibitor: inactive

Results for O=C(Nc1ccccc1N1CCN(C(=O)c2ccccc2)CC1)c1ccc(Br)o1 ?
TRPC4 potent: inactive; TRPC4 inh: -7*; TRPC4 agonist: inactive; TRPC6 act: inactive; TRPC6 inhibitor: inactive

What do the screens show for `O=C(CN1CCN(CCN2C(=O)c3cccc4cccc(c34)C2=O)CC1)c1ccc(F)cc1`?
TRPC4 potent: inactive; TRPC4 inh: inactive; TRPC4 agonist: inactive; TRPC6 act: inactive; TRPC6 inhibitor: inactive

What do the screens show for `O=C(COC(=O)c1cc(S(=O)(=O)N2CCCCC2)ccc1N1CCOCC1)NC1CCCCC1`?
TRPC4 potent: inactive; TRPC4 inh: inactive; TRPC4 agonist: inactive; TRPC6 act: inactive; TRPC6 inhibitor: inactive

How did CC(C)c1ccc(C2C3CSCC=C3C(C#N)=C(N)C2(C#N)C#N)cc1 (configuration not stated) do in these assays?
TRPC4 potent: 23*; TRPC4 inh: inactive; TRPC4 agonist: inactive; TRPC6 act: inactive; TRPC6 inhibitor: inactive

How did CC1=C(C)SC(=C(C#N)c2nnc(N3CCOCC3)n2-c2ccccc2)S1 do in these assays?
TRPC4 potent: inactive; TRPC4 inh: inactive; TRPC4 agonist: inactive; TRPC6 act: inactive; TRPC6 inhibitor: inactive

What do the screens show for `CCOC(=O)c1ccc(NC(=S)N2CCSC2c2ccc(Br)cc2)cc1` (configuration not stated)?
TRPC4 potent: 43*; TRPC4 inh: inactive; TRPC4 agonist: inactive; TRPC6 act: inactive; TRPC6 inhibitor: inactive

Results for CC(C)C(=O)Nc1ccc(NC(=S)NC(=O)c2ccccc2F)cc1 ?
TRPC4 potent: inactive; TRPC4 inh: inactive; TRPC4 agonist: inactive; TRPC6 act: inactive; TRPC6 inhibitor: inactive
